Drawing on ChEMBL document CHEMBL1147735, “Library design, synthesis, and screening: pyridine dicarbonitriles as potential prion disease therapeutics” (J Med Chem, 2006), this text covers RUmax for 26 compounds.

The structures appear in SMILES notation.

Major prion protein (Mus musculus), sequence (P04925 whole entry): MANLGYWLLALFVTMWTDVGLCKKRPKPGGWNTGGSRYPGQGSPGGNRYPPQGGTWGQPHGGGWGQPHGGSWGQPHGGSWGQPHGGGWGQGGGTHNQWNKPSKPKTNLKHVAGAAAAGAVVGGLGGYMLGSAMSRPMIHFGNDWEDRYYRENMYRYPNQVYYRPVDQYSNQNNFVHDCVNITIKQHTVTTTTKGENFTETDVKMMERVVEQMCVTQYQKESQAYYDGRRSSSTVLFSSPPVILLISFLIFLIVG

For the first test, the target named is Major prion protein (Homo sapiens) (UniProt P04156). As to the kind of experiment: Binding affinity to human PrPC at 40 uM. The method in brief:
(§1)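 SPR at 25 °C, 30 µL/min. Each PrPC form was amine-coupled at 2 µg/mL onto a CM5 dextran chip via NHS/EDC, with ethanolamine block; flow cell 1 served as control. Ligand at 40 µM, 1 min association, 3 min dissociation, with DMSO calibration. Binding expressed as %RU_max, normalised for immobilised RU and molecular weights.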
In the case of `COC(=O)c1ccc(-c2c(C#N)c(N)nc(Sc3ccc(NC(C)=O)cc3)c2C#N)cc1`, the RUmax came out at 9.4%.

In the case of `CC(=O)c1ccc(-c2c(C#N)c(N)nc(Sc3ccc(O)cc3)c2C#N)cc1`, the RUmax was 0%.

Compound `COC(=O)c1cccc(Sc2nc(N)c(C#N)c(-c3ccccc3)c2C#N)c1` yielded an RUmax of 125%.

Take `CS(=O)(=O)c1ccc(-c2c(C#N)c(N)nc(Sc3ccc(O)cc3)c2C#N)cc1`: the RUmax is 0%.

Take `COC(=O)c1ccc(-c2c(C#N)c(N)nc(Sc3cccc(C(=O)OC)c3)c2C#N)cc1`: the RUmax came to 0%.

Regarding `CC(=O)Nc1ccc(Sc2nc(N)c(C#N)c(-c3cc(F)cc(F)c3)c2C#N)cc1`, the RUmax is 0%.

`COC(=O)c1ccc(-c2c(C#N)c(N)nc(Sc3cccc(Cl)c3)c2C#N)cc1` gave an RUmax of 0%.

For `COc1cccc(-c2c(C#N)c(N)nc(Sc3cccc(Cl)c3)c2C#N)c1`, the RUmax came out at 8.6%.

Turning to `COc1cccc(-c2c(C#N)c(N)nc(Sc3ccccc3)c2C#N)c1`, the RUmax is 0%.

Regarding `N#Cc1c(N)nc(Sc2ccc(Cl)cc2)c(C#N)c1-c1ccccc1`, the RUmax is 0%.

For `CC(=O)Nc1ccc(Sc2nc(N)c(C#N)c(-c3c(F)cccc3F)c2C#N)cc1`, the RUmax worked out at 37.3%.

For `COC(=O)c1ccc(Sc2nc(N)c(C#N)c(-c3ccccc3)c2C#N)cc1`, the RUmax was 0%.

Compound `N#Cc1c(N)nc(Sc2ccccc2)c(C#N)c1-c1ccccc1` yielded an RUmax of 0%.

Compound `N#Cc1c(N)nc(Sc2ccc(O)cc2)c(C#N)c1-c1cccc(O)c1` gave an RUmax of 34%.

`COc1ccc(-c2c(C#N)c(N)nc(Sc3ccccc3)c2C#N)cc1` registered an RUmax of 0%.

Compound `COC(=O)c1ccc(Sc2nc(N)c(C#N)c(-c3ccc(O)cc3)c2C#N)cc1` returned an RUmax of 0%.

`COC(=O)c1ccc(Sc2nc(N)c(C#N)c(-c3ccc(C(=O)OC)cc3)c2C#N)cc1`: the RUmax is 0%.

Turning to `N#Cc1c(N)nc(Sc2cccc(O)c2)c(C#N)c1-c1ccccc1`, the RUmax came to 70.3%.

In turn, `N#Cc1c(N)nc(Sc2ccc(O)cc2)c(C#N)c1-c1ccc(O)c(Cl)c1` came in with an RUmax of 53.4%.

Regarding `COc1ccc(-c2c(C#N)c(N)nc(Sc3cccc(Cl)c3)c2C#N)cc1`, the RUmax was found to be 0%.

The compound `COC(=O)c1ccc(-c2c(C#N)c(N)nc(Sc3ccc(C(=O)O)cc3)c2C#N)cc1` registered an RUmax of 5.9%.

As to `N#Cc1c(N)nc(Sc2cccc(Cl)c2)c(C#N)c1-c1ccc(Cl)cc1`, the RUmax was determined as 119%.

In turn, `COC(=O)c1ccc(-c2c(C#N)c(N)nc(Sc3ccc(O)cc3)c2C#N)cc1` yielded an RUmax of 0%.

For `N#Cc1c(N)nc(Sc2ccccc2F)c(C#N)c1-c1cccc(O)c1`, the RUmax was 17.2%.

In turn, `N#Cc1c(N)nc(Sc2ccc(O)cc2)c(C#N)c1-c1ccc(O)c(F)c1` came in with an RUmax of 44.2%.

`N#Cc1c(N)nc(Sc2cccc(Cl)c2)c(C#N)c1-c1ccccc1` returned an RUmax of 0%.

Another test shares this target. As to the kind of experiment: Binding affinity to truncated human PrPC at 40 uM. The method, boiled down:
as §1
`COC(=O)c1ccc(-c2c(C#N)c(N)nc(Sc3ccc(NC(C)=O)cc3)c2C#N)cc1` registered an RUmax of 6.4%.

`CC(=O)c1ccc(-c2c(C#N)c(N)nc(Sc3ccc(O)cc3)c2C#N)cc1` gave an RUmax of 0%.

For `COC(=O)c1cccc(Sc2nc(N)c(C#N)c(-c3ccccc3)c2C#N)c1`, the RUmax came out at 26.8%.

Regarding `CS(=O)(=O)c1ccc(-c2c(C#N)c(N)nc(Sc3ccc(O)cc3)c2C#N)cc1`, the RUmax stood at 0%.

`COC(=O)c1ccc(-c2c(C#N)c(N)nc(Sc3cccc(C(=O)OC)c3)c2C#N)cc1` registered an RUmax of 0%.

In turn, `CC(=O)Nc1ccc(Sc2nc(N)c(C#N)c(-c3cc(F)cc(F)c3)c2C#N)cc1` gave an RUmax of 0%.

The compound `COC(=O)c1ccc(-c2c(C#N)c(N)nc(Sc3cccc(Cl)c3)c2C#N)cc1` gave an RUmax of 0%.

In turn, `COc1cccc(-c2c(C#N)c(N)nc(Sc3cccc(Cl)c3)c2C#N)c1` had an RUmax of 6.7%.

With `COc1cccc(-c2c(C#N)c(N)nc(Sc3ccccc3)c2C#N)c1`, the RUmax amounted to 0%.

Compound `N#Cc1c(N)nc(Sc2ccc(Cl)cc2)c(C#N)c1-c1ccccc1` had an RUmax of 11.4%.

On to `CC(=O)Nc1ccc(Sc2nc(N)c(C#N)c(-c3c(F)cccc3F)c2C#N)cc1`, for which the RUmax was 20%.

Regarding `COC(=O)c1ccc(Sc2nc(N)c(C#N)c(-c3ccccc3)c2C#N)cc1`, the RUmax amounted to 0%.

The compound `N#Cc1c(N)nc(Sc2ccccc2)c(C#N)c1-c1ccccc1` came in with an RUmax of 0%.

The compound `N#Cc1c(N)nc(Sc2ccc(O)cc2)c(C#N)c1-c1cccc(O)c1` had an RUmax of 23.1%.

With `COc1ccc(-c2c(C#N)c(N)nc(Sc3ccccc3)c2C#N)cc1`, the RUmax amounted to 0%.

The compound `COC(=O)c1ccc(Sc2nc(N)c(C#N)c(-c3ccc(O)cc3)c2C#N)cc1` yielded an RUmax of 0%.

`COC(=O)c1ccc(Sc2nc(N)c(C#N)c(-c3ccc(C(=O)OC)cc3)c2C#N)cc1` returned an RUmax of 0%.

Take `N#Cc1c(N)nc(Sc2cccc(O)c2)c(C#N)c1-c1ccccc1`: the RUmax was 37.6%.

`N#Cc1c(N)nc(Sc2ccc(O)cc2)c(C#N)c1-c1ccc(O)c(Cl)c1` showed an RUmax of 33.4%.

The compound `COc1ccc(-c2c(C#N)c(N)nc(Sc3cccc(Cl)c3)c2C#N)cc1` registered an RUmax of 0%.

Compound `COC(=O)c1ccc(-c2c(C#N)c(N)nc(Sc3ccc(C(=O)O)cc3)c2C#N)cc1` showed an RUmax of 0%.

The compound `N#Cc1c(N)nc(Sc2cccc(Cl)c2)c(C#N)c1-c1ccc(Cl)cc1` registered an RUmax of 56.5%.

As for `COC(=O)c1ccc(-c2c(C#N)c(N)nc(Sc3ccc(O)cc3)c2C#N)cc1`, the RUmax worked out at 0%.

With `N#Cc1c(N)nc(Sc2ccccc2F)c(C#N)c1-c1cccc(O)c1`, the RUmax was 9.2%.

As to `N#Cc1c(N)nc(Sc2ccc(O)cc2)c(C#N)c1-c1ccc(O)c(F)c1`, the RUmax came to 28%.

With `N#Cc1c(N)nc(Sc2cccc(Cl)c2)c(C#N)c1-c1ccccc1`, the RUmax came to 0%.

The next test concerns the target Major prion protein (Mus musculus) (UniProt P04925). As to the kind of experiment: Binding affinity to mouse PrPC at 40 uM. The method in brief:
as §1
As for `COC(=O)c1ccc(-c2c(C#N)c(N)nc(Sc3ccc(NC(C)=O)cc3)c2C#N)cc1`, the RUmax is 13.3%.

For the compound `CC(=O)c1ccc(-c2c(C#N)c(N)nc(Sc3ccc(O)cc3)c2C#N)cc1`, the RUmax stood at 0%.

The compound `COC(=O)c1cccc(Sc2nc(N)c(C#N)c(-c3ccccc3)c2C#N)c1` had an RUmax of 33.2%.

`CS(=O)(=O)c1ccc(-c2c(C#N)c(N)nc(Sc3ccc(O)cc3)c2C#N)cc1` showed an RUmax of 0%.

As for `COC(=O)c1ccc(-c2c(C#N)c(N)nc(Sc3cccc(C(=O)OC)c3)c2C#N)cc1`, the RUmax was 0%.

The compound `CC(=O)Nc1ccc(Sc2nc(N)c(C#N)c(-c3cc(F)cc(F)c3)c2C#N)cc1` had an RUmax of 0%.

Regarding `COC(=O)c1ccc(-c2c(C#N)c(N)nc(Sc3cccc(Cl)c3)c2C#N)cc1`, the RUmax is 0%.

Compound `COc1cccc(-c2c(C#N)c(N)nc(Sc3cccc(Cl)c3)c2C#N)c1` returned an RUmax of 0%.

Turning to `COc1cccc(-c2c(C#N)c(N)nc(Sc3ccccc3)c2C#N)c1`, the RUmax stood at 0%.

With `N#Cc1c(N)nc(Sc2ccc(Cl)cc2)c(C#N)c1-c1ccccc1`, the RUmax stood at 0%.

For the compound `CC(=O)Nc1ccc(Sc2nc(N)c(C#N)c(-c3c(F)cccc3F)c2C#N)cc1`, the RUmax was 40.1%.

Consider `COC(=O)c1ccc(Sc2nc(N)c(C#N)c(-c3ccccc3)c2C#N)cc1`, for which the RUmax is 0%.

The compound `N#Cc1c(N)nc(Sc2ccccc2)c(C#N)c1-c1ccccc1` returned an RUmax of 0%.

In turn, `N#Cc1c(N)nc(Sc2ccc(O)cc2)c(C#N)c1-c1cccc(O)c1` had an RUmax of 43.1%.

`COc1ccc(-c2c(C#N)c(N)nc(Sc3ccccc3)c2C#N)cc1` yielded an RUmax of 0%.

As for `COC(=O)c1ccc(Sc2nc(N)c(C#N)c(-c3ccc(O)cc3)c2C#N)cc1`, the RUmax came to 0%.

The compound `COC(=O)c1ccc(Sc2nc(N)c(C#N)c(-c3ccc(C(=O)OC)cc3)c2C#N)cc1` registered an RUmax of 0%.

The compound `N#Cc1c(N)nc(Sc2cccc(O)c2)c(C#N)c1-c1ccccc1` gave an RUmax of 60.6%.

`N#Cc1c(N)nc(Sc2ccc(O)cc2)c(C#N)c1-c1ccc(O)c(Cl)c1` displayed an RUmax of 64.6%.

With `COc1ccc(-c2c(C#N)c(N)nc(Sc3cccc(Cl)c3)c2C#N)cc1`, the RUmax came out at 0%.

Turning to `COC(=O)c1ccc(-c2c(C#N)c(N)nc(Sc3ccc(C(=O)O)cc3)c2C#N)cc1`, the RUmax came out at 8.5%.

Consider `N#Cc1c(N)nc(Sc2cccc(Cl)c2)c(C#N)c1-c1ccc(Cl)cc1`, for which the RUmax was found to be 52.3%.

Turning to `COC(=O)c1ccc(-c2c(C#N)c(N)nc(Sc3ccc(O)cc3)c2C#N)cc1`, the RUmax came to 0%.

Compound `N#Cc1c(N)nc(Sc2ccccc2F)c(C#N)c1-c1cccc(O)c1` came in with an RUmax of 18.8%.

`N#Cc1c(N)nc(Sc2ccc(O)cc2)c(C#N)c1-c1ccc(O)c(F)c1`: the RUmax came to 53.8%.

Compound `N#Cc1c(N)nc(Sc2cccc(Cl)c2)c(C#N)c1-c1ccccc1` came in with an RUmax of 0%.
